# Assay results from different studies.
# Compare with care: the assays were run in different laboratories.
# Target: Microtubule-associated serine/threonine-protein kinase 1 (MAST1, Homo sapiens, UniProt Q9Y2H9)
Structure (SMILES),assay,conditions,remaining binding [%]
C[C@@H]1CCN(c2nccc(-c3cnn4ncccc34)n2)C1,binding,1 µM,100
Cc1c(NC(=O)c2cc(C(N)=O)nc3cc(F)ccc23)c(C(F)(F)F)nn1Cc1ccc(C#N)cc1,"cell-free assay, competition with immobilised ligand",1 µM,77
CNC(=O)[C@@H]1CC[C@@H](n2c(-c3ccc4cnccc4c3)nc3ccc(C(=O)NCc4cccc(C(N)=O)c4)cc32)C1,"binding, competition with immobilised ligand",1 µM,100
CC(=O)N1CCC(c2ccc(C(=O)NC3=NCCN3)cc2C(F)(F)F)CC1,"cell-free assay, competition with immobilised ligand",1 µM,87
Cc1cnc(Nc2ccc(C(=O)N3CCC(N4CCCC4)CC3)cc2)nc1-c1cc2ccccc2s1,"binding, competition with immobilised ligand",1 µM,55
N[C@@H]1CCN(c2nccc(-c3cnn4ncccc34)n2)C1,binding,1 µM,100
COc1ncc2cc3ccccc3nc2c1C#N,"cell-free assay, competition with immobilised ligand",5 µM,98
O=C(NCCCN1CCOCC1)c1ccc(Nc2nccc(-c3cc4ccccc4s3)n2)cc1,"binding, competition with immobilised ligand",1 µM,78
Cc1cnn2ncc(-c3ccnc(N(C)C)n3)c2c1,binding,1 µM,100
c1cncc(-c2cccc(Nc3nccc(NC4CCCCC4)n3)c2)c1,"binding, competition with immobilised ligand",10 µM,95
O=C(Nc1cccnn1)N1CC(C/C=C/c2cncc(Oc3ccc(C(F)(F)F)cn3)n2)C1,"cell-free assay, competition with immobilised ligand",1 µM,58
CC1CCCN1c1nccc(-c2cnn3ncccc23)n1 (stereo not drawn),binding,1 µM,100
Cc1cc(-n2nc(Cc3cc(F)cc(C(F)(F)F)c3)nc2C)ccc1C(N)=O,"cell-free assay, competition with immobilised ligand",1 µM,100
O=C(NCC1CCOCC1)c1n[nH]cc1NC(=O)c1c(F)cccc1F,"binding, competition with immobilised ligand",1 µM,51
CN(CCCC(F)(F)F)c1nccc(-c2cnn3ncccc23)n1,binding,1 µM,100
O=C(c1ccc(Nc2ncc(Cl)c(-c3ccc(Cl)s3)n2)cc1)N1CCC(N2CCCC2)CC1,"binding, competition with immobilised ligand",1 µM,16
Nc1ncc2c(n1)-c1c([nH]c3ccc(C#CC4CC4)cc13)CCCC2,"binding, competition with immobilised ligand",1 µM,62
O=c1nc(-c2ccccn2)sc2ccccc12,"binding, competition with immobilised ligand",1 µM,73
COc1cnc(Nc2cccc(S(N)(=O)=O)c2)nc1N1CCN(c2ccccc2)C(=O)C1,"binding, competition with immobilised ligand",1 µM,100
c1cnn2ncc(-c3ccnc(N4CCC45COC5)n3)c2c1,binding,1 µM,55
COc1ccc2c(c1)O[C@H](c1ccc(OC)c(OC)c1)C[C@@H]2NC(=O)C1(c2ccc3c(c2)OC(F)(F)O3)CC1,"cell-free assay, competition with immobilised ligand",1 µM,100
